This note sets out measurements from ChEMBL document CHEMBL1135941, “Synthesis and biological activity of the new 5-fluorocytosine derivatives, 5'-deoxy-N-alkyloxycarbonyl-5-fluorocytosine-5'-carboxylic acid” (Bioorg Med Chem Lett, 2002).

For data set [1], the system named is A549. Put plainly: Inhibitory concentration of compound for cytotoxicity against […] human lung cells was determined. Type of data set: functional, cell-based. The procedure, abridged: (§1)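 MTT cytotoxicity assay on human cancer cell lines: A549 (lung), SK-OV-3 (ovarian), HCT15 (colon) and SK-MEL-2 (melanoma). Cells were incubated with compound for 3 days before the MTT read-out. Activity is reported as IC50 in μg/mL.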

Data set [2] relates to Mus musculus. The data set can be described thus: In vivo mean survival time of L1210 leukemic BDF1 mice when compound (0.67 mmol/kg/day) was administered orally.
Data set [3] has as its system HCT-15. Put plainly: Inhibitory concentration of compound for cytotoxicity against HCT15 human colon cells was determined. Type of data set: functional, cell-based. The procedure, abridged: as §1
Data set [4] relates to SK-OV-3. The data set can be described thus: Inhibitory concentration of compound for cytotoxicity against SK-OV-3 human ovarian cells was determined. It counts as functional, cell-based. The gist of the method: as §1
The test system of data set [5] is SK-MEL-2. The data set can be described thus: Inhibitory concentration of compound for cytotoxicity against SK-MEL-2 human melanoma cells was determined. Type of data set: functional, cell-based. The gist of the method:
as §1

A short description of data set [6]: Toxicity by oral administration of single dose in mice. To be noted: mouse, in vivo.
Data set [7] relates to Mus musculus. The data set can be described thus: In vivo mean survival time of L1210 leukemic BDF1 mice when compound (0.0032 mmol/kg/day) was administered orally.
Data set [8] has as its system Mus musculus. Put plainly: In vivo mean survival time of L1210 leukemic BDF1 mice when compound (0.016 mmol/kg/day) was administered orally.
The nature of data set [9]: Toxicity by oral administration of single dose in mice for 21 days. To be noted: mouse, in vivo, 504 h.
Data set [10] relates to Mus musculus. Put plainly: In vivo mean survival time of L1210 leukemic BDF1 mice when compound (0.23 nmol/kg/day) was administered intravenously. It counts as functional.
Data set [11] relates to Mus musculus. Put plainly: Percent increase in life span of L1210 leukemic BDF1 mice when compound (0.15 nmol/kg/day) was administered intravenously. Type of data set: functional.

SMILES strings stand for the structures. Converted amounts (≈) assume the structure as drawn. “And” between values parts separate entries of the source, which are not always exact repeats. Equal values may be shown once.

One may read the IC50 as the concentration at which inhibition is half-maximal. Low values mean higher potency, high ones lower potency. As to `CCCCCOC(=O)Nc1nc(=O)n(C2O[C@H](C(=O)O)[C@@H](O)[C@H]2O)cc1F` (stereo partly specified), the IC50 amounted to 0.17 µg/mL (≈ 0.437 µM) in data set [1], 0.12 µg/mL (≈ 0.308 µM) in [3], 0.03 µg/mL (≈ 0.0771 µM) in [4] and 0.03 µg/mL (≈ 0.0771 µM) in data set [5]. Moreover, in data set [2], the MST came to 11.3 days.

Broadly, the LD50 is the dose at which mortality reaches 50%. Low values mean greater toxicity, high ones lower toxicity. As for `C#CCOC(=O)Nc1nc(=O)n(C2O[C@H](C(=O)O)[C@@H](O)[C@H]2O)cc1F` (stereo partly specified), the half-inhibitory concentration (IC50) came to 0.005 µg/mL (≈ 0.014 µM) in [1], 0.04 µg/mL (≈ 0.112 µM) in [3], 0.005 µg/mL (≈ 0.014 µM) in data set [4] and 0.007 µg/mL (≈ 0.0196 µM) in data set [5]. This molecule also gave an LD50 in data set [6] of 12 mg/kg.

Turning to `C=CCOC(=O)Nc1nc(=O)n(C2O[C@H](C(=O)O)[C@@H](O)[C@H]2O)cc1F` (stereo partly specified), the MST in data set [7] came to 22.1 days; in data set [8], 24.8 days. Further, the IC50 in data set [1] amounted to 0.04 µg/mL (≈ 0.111 µM); in data set [3], 0.032 µg/mL (≈ 0.0891 µM); in data set [4] it was 0.008 µg/mL (≈ 0.0223 µM); in data set [5], 0.008 µg/mL (≈ 0.0223 µM). In addition, the LD50 worked out at 650 mg/kg in [6] and 22 mg/kg/day in [9].

Regarding `O=C(Nc1nc(=O)n(C2O[C@H](C(=O)O)[C@@H](O)[C@H]2O)cc1F)OCc1ccccc1` (stereo partly specified), the IC50 was 0.37 µg/mL (≈ 0.904 µM) in [1], 0.17 µg/mL (≈ 0.415 µM) in data set [3], 0.07 µg/mL (≈ 0.171 µM) in [4] and 0.1 µg/mL (≈ 0.244 µM) in data set [5].

`CCOC(=O)Nc1nc(=O)n(C2O[C@H](C(=O)O)[C@@H](O)[C@H]2O)cc1F` (stereo partly specified): the IC50 in data set [1] amounted to 0.49 µg/mL (≈ 1.41 µM); in data set [3] it was 0.47 µg/mL (≈ 1.35 µM); in data set [4] it was 0.16 µg/mL (≈ 0.461 µM); in [5], 0.16 µg/mL (≈ 0.461 µM).

Turning to `O=C(Nc1nc(=O)n(C2O[C@H](C(=O)O)[C@@H](O)[C@H]2O)cc1F)Oc1ccccc1` (stereo partly specified), the IC50 stood at 0.55 µg/mL (≈ 1.39 µM) in data set [1], 0.39 µg/mL (≈ 0.987 µM) in [3], 0.12 µg/mL (≈ 0.304 µM) in data set [4] and 0.1 µg/mL (≈ 0.253 µM) in [5].

The ILS is how much longer treated animals lived than controls. Low readings indicate little gain in survival, high ones much gain in survival. In the case of `O=c1[nH]cc(F)c(=O)[nH]1` [FLUOROURACIL], the IC50 in [1] was determined as 0.26 µg/mL (≈ 2 µM); in [3], 0.11 µg/mL (≈ 0.846 µM); in data set [4], 0.03 µg/mL (≈ 0.231 µM); in data set [5], 0.63 µg/mL (≈ 4.84 µM). In addition, the MST in data set [10] was 16.5 days and 14.3 days. Besides, the ILS in [11] was 87.5% and 62.5%.
